Screening data as filed in PubChem.
Sampled rows, rich in hits. Any-hit rate of the full collection: about 4.8%.
PAFAH2 inh = PAFAH2 enzyme inhibitors, primary screen, biochemical, fluorescence polarization, human; Platelet-activating factor acetylhydrolase 2, cytoplasmic (Homo sapiens), Q99487; recombinant PAFAH2, FP-rhodamine activity probe; inhibition, % at 3.39 µM; 340,000 compounds, 0.99% hits;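 active means inhibition above the mean over all tested compounds plus 3 SD, cut at about 30% in these data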;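 further: inhibitors block probe labeling of enzyme so polarization drops; 0% = enzyme with DMSO and 100% = wells lacking PAFAH2 protein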
UCH37 inh = inhibitors of human UCH37 deubiquitinase, primary screen, biochemical, Ub-AMC cleavage, fluorescence | inhibition, % (test concentration not listed) | Ubiquitin carboxyl-terminal hydrolase isozyme L5 (Homo sapiens), Q9Y5K5 | purified proteasome/UCH37 | 330,000 compounds, 0.33% hits | AID 588478, 2011;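 active means mean inhibition over replicate wells above about 20%, limit read from the data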;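 further: 0% = compound-free wells with enzyme and 100% = wells lacking proteasome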
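Material: Human UCH37 enzyme supplied as purified proteasome complex | Schedule: 30 min compound-proteasome preincubation then 25 min substrate reaction, room temperature | Detection: AMC fluorescence from Ub-AMC cleavage, excitation 355 nm, emission 460 nm | Benchmarks: Wells without proteasome as full block, compound-free enzyme plus substrate as uninhibited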
PAFAH1B3 FP inh = PAFAH1B3 enzyme inhibitors, primary screen, biochemical, fluorescence polarization, human | 340,000 compounds, 0.28% hits | recombinant PAFAH1B3, FP-rhodamine probe | inhibition, % at 3.39 µM | AID 492972, 2010 | Platelet-activating factor acetylhydrolase IB subunit alpha1 (Homo sapiens), Q15102;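 active means inhibition above the screen-wide average of all tested compounds plus 3 SD, cut at about 25% in these data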;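 further: 0% = enzyme with DMSO only and 100% = wells lacking PAFAH1B3 protein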
Target sequence (Q15102 whole entry, looked up): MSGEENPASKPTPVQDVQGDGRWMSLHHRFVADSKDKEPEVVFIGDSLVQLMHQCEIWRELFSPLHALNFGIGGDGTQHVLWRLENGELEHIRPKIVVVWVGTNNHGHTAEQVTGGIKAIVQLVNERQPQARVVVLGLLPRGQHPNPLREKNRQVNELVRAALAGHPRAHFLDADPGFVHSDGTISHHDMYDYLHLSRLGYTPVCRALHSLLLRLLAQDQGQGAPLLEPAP
PAFAH1B2 inh = PAFAH1B2 enzyme inhibitors, primary screen, biochemical, fluorescence polarization, human; 340,000 compounds, 1.2% hits; recombinant PAFAH1B2, FP-rhodamine activity probe; AID 492953, 2010; Platelet-activating factor acetylhydrolase IB subunit alpha2 (Homo sapiens), P68402; inhibition, % at 3.39 µM;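 active means inhibition above the mean of all tested compounds plus 3 SD, cut at about 24% in these data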;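 further: 0% = enzyme with DMSO and 100% = wells lacking PAFAH1B2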
GRIN3A LBD mod = binders of NR3A ligand-binding domain, primary screen, biophysical, differential scanning fluorimetry, uHTS; NR3A LBD differential scanning fluorimetry, Tm shift; 0% = protein alone, 100% = glycine-bound protein; Tm shift relative to glycine control, % at 25 µM; AID 1259313, 2017; 340,000 compounds, 2.5% hits; Glutamate receptor ionotropic, NMDA 3A (GRIN3A) ligand-binding domain;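 active means melting temperature shift of at least 10% of the positive control shift, at one fixed dose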
pPAFAH inh = pPAFAH enzyme inhibitors, primary screen, biochemical, fluorescence polarization, human; 330,000 compounds, 1.5% hits; AID 463082, 2010; inhibition, % at 3.39 µM; Platelet-activating factor acetylhydrolase (Homo sapiens), Q13093; recombinant pPAFAH, FP-rhodamine probe fluorescence polarization;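 active means inhibition above the mean inhibition across the screen plus 3 SD, cut at about 25% in these data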;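 further: inhibitors block binding of the rhodamine activity-based probe so polarization drops; 0% = enzyme with DMSO and 100% = wells lacking pPAFAH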
Target sequence (Q13093 whole entry, looked up): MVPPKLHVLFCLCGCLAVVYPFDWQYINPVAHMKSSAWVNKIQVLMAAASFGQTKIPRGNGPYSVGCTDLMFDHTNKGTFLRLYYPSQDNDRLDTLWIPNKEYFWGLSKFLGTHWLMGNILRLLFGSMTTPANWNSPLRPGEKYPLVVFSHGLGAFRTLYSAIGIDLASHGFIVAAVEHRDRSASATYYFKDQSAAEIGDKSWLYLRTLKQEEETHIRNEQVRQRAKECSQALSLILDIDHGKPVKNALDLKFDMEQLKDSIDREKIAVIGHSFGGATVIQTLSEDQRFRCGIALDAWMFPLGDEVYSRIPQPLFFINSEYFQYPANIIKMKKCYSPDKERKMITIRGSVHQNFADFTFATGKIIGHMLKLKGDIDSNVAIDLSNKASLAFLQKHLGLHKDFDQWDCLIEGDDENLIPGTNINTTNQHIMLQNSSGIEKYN
Starred values were filed as active, the others as inactive.

Results for CCC(C)=NN=Cc1c(O)n(CC)c2cc(C3=NNC(=O)CC3)ccc12 ?
UCH37 inh: 9.3

What do the screens show for `O=C(COC(=O)c1cc[n+]([O-])cc1)Nc1ccc2c(c1)OCCO2`?
PAFAH2 inh: -2.9; UCH37 inh: -2.3; PAFAH1B3 FP inh: 0.6; PAFAH1B2 inh: -4.4; GRIN3A LBD mod: 1.2; pPAFAH inh: 0.6

What do the screens show for `CC1(C)Cc2c(C#N)c(N)n(-c3ccccc3)c(=S)c2CO1`?
UCH37 inh: 9.1; GRIN3A LBD mod: 2.2; pPAFAH inh: 4.0

How did O=C(NCc1cc([N+](=O)[O-])ccc1O)c1cccnc1Sc1ccc(Cl)cc1 do in these assays?
PAFAH2 inh: 16.5; UCH37 inh: 1.7; PAFAH1B3 FP inh: 7.6; PAFAH1B2 inh: -3.7; GRIN3A LBD mod: 2.9; pPAFAH inh: 4.3

Results for CC(C)n1cnc2c(NCc3ccccc3)cc(Cc3ccc(F)cc3)cc21 ?
PAFAH2 inh: 16.7; PAFAH1B3 FP inh: 6.5; PAFAH1B2 inh: 4.8; GRIN3A LBD mod: 3.4; pPAFAH inh: 27.8*

How did Cc1ccc(C(=O)Nc2ccc3nc(C)sc3c2)s1 do in these assays?
PAFAH2 inh: 3.6; UCH37 inh: 1.2; PAFAH1B3 FP inh: 3.1; PAFAH1B2 inh: 4.4; GRIN3A LBD mod: 4.8; pPAFAH inh: -0.4

What do the screens show for `NS(=O)(=O)c1ccc2nc(NC(=O)Nc3ccc(F)cc3)sc2c1`?
PAFAH2 inh: -42.9; UCH37 inh: 2.1; PAFAH1B3 FP inh: -23.8; PAFAH1B2 inh: -14.5; GRIN3A LBD mod: 23.2*; pPAFAH inh: -10.5

What do the screens show for `Cc1ccc(C(=O)O)cc1S(=O)(=O)N1CCCC1`?
PAFAH2 inh: -5.1; UCH37 inh: 1.1; PAFAH1B3 FP inh: 4.8; PAFAH1B2 inh: 0.3; GRIN3A LBD mod: 1.2; pPAFAH inh: 1.0

Results for CC1CCCCC1NC(=O)COC(=O)C12CC3CC(CC(Cl)(C3)C1)C2 (centres undefined) ?
PAFAH2 inh: 61.6*; UCH37 inh: 6.6; PAFAH1B3 FP inh: 8.3; PAFAH1B2 inh: 35.2*; GRIN3A LBD mod: 0.7; pPAFAH inh: 6.9

What do the screens show for `COc1ccccc1/C=N/NC(=O)c1nnn(-c2nonc2N)c1CN(C)c1ccccc1`?
PAFAH2 inh: -2.0; PAFAH1B3 FP inh: -3.4; PAFAH1B2 inh: 0.0; GRIN3A LBD mod: 3.9; pPAFAH inh: 6.4

What do the screens show for `O=C(Nc1cccc(O)c1)c1cccc(NC(=O)c2cccs2)c1`?
PAFAH2 inh: -8.9; UCH37 inh: 5.0; PAFAH1B3 FP inh: -7.1; PAFAH1B2 inh: 0.9; GRIN3A LBD mod: 27.9*; pPAFAH inh: -0.9

Results for CN(CC1COCCO1)C(=O)c1cc(COc2c(F)cccc2F)on1 (centres undefined) ?
PAFAH2 inh: -3.2; UCH37 inh: 2.6; PAFAH1B3 FP inh: 7.3; PAFAH1B2 inh: -4.7; GRIN3A LBD mod: 3.2; pPAFAH inh: 1.1

Results for O=C(NN=Cc1sc(N2CCOCC2)nc1-c1ccccc1)c1cccc(S(=O)(=O)N2CCCC2)c1 ?
UCH37 inh: -3.1

Results for CN(N=Cc1cc(Br)cc(Br)c1O)c1cccc(C(F)(F)F)n1 ?
UCH37 inh: 5.9

What do the screens show for `NS(=O)(=O)c1cccc(NC(=O)COC(=O)c2cc(Cl)ccc2[N+](=O)[O-])c1`?
PAFAH2 inh: 7.0; UCH37 inh: 5.5; PAFAH1B3 FP inh: 6.2; PAFAH1B2 inh: -3.0; GRIN3A LBD mod: -2.5; pPAFAH inh: 0.6

What do the screens show for `CCn1nc(C)c(CN2CCC(n3nccc3NC(=O)CCCc3ccccc3)CC2)c1C`?
PAFAH2 inh: -6.9; UCH37 inh: 0.9; PAFAH1B3 FP inh: 2.5; PAFAH1B2 inh: -3.4; GRIN3A LBD mod: -3.6; pPAFAH inh: -0.3

What do the screens show for `CCc1ccc(C2NC(=S)NC3=C2C(=O)CC(C)(C)C3)cc1` (centres undefined)?
PAFAH2 inh: -4.2; UCH37 inh: -7.2; PAFAH1B3 FP inh: 2.4; PAFAH1B2 inh: 5.5; GRIN3A LBD mod: 21.3*; pPAFAH inh: 1.6

How did COc1cccc(C=NNC(=O)c2oc3nc(-c4ccccc4)cc(-c4ccco4)c3c2N)c1 do in these assays?
UCH37 inh: -12.9

How did CC1(C)SC(=S)N(NC(=O)Nc2ccccc2)C1N(O)C(=O)Nc1cccc2ccccc12 (centres undefined) do in these assays?
PAFAH2 inh: -22.5; UCH37 inh: 1.6; PAFAH1B3 FP inh: -8.1; PAFAH1B2 inh: -13.3; GRIN3A LBD mod: 21.0*; pPAFAH inh: -0.9

Results for O=C(NN=C/C=C/c1ccco1)c1cccs1 ?
UCH37 inh: 11.0

What do the screens show for `COc1ccccc1NC(=O)COC(=O)C12CC3CC(CC(Cl)(C3)C1)C2`?
PAFAH2 inh: 1.4; UCH37 inh: 5.5; PAFAH1B3 FP inh: 3.7; PAFAH1B2 inh: 23.8; GRIN3A LBD mod: 1.8; pPAFAH inh: -3.7

How did Cc1ccc(C2OC34CCCCCC3C(C#N)(C(=N)O4)C2(C#N)C#N)cc1 (centres undefined) do in these assays?
PAFAH2 inh: 3.1; UCH37 inh: inactive; PAFAH1B3 FP inh: -0.2; PAFAH1B2 inh: -0.8; GRIN3A LBD mod: -5.3; pPAFAH inh: 1.0

Results for COc1ccccc1C(=O)Nc1ccc2oc(-c3ccc(F)cc3)nc2c1 ?
PAFAH2 inh: -1.6; UCH37 inh: -200.2; PAFAH1B3 FP inh: -0.1; PAFAH1B2 inh: -1.6; GRIN3A LBD mod: 13.9*; pPAFAH inh: 1.8

How did O=[N+]([O-])c1cc(C(F)(F)F)ccc1Sc1nccn1Cc1ccccc1 do in these assays?
PAFAH2 inh: 3.0; UCH37 inh: 3.0; PAFAH1B3 FP inh: 9.4; PAFAH1B2 inh: 70.1*; GRIN3A LBD mod: 0.0; pPAFAH inh: 7.1

What do the screens show for `COc1ccc2nc(C(F)(F)C(F)(F)F)c(C#N)c(N)c2c1`?
PAFAH2 inh: -1.7; UCH37 inh: 0.6; PAFAH1B3 FP inh: 5.9; PAFAH1B2 inh: 4.7; GRIN3A LBD mod: 21.9*; pPAFAH inh: -3.7

Results for O=C(NN=Cc1ccc(OC(=O)c2ccccc2Cl)cc1)c1cc(O)cc(O)c1 ?
UCH37 inh: 22.4*

Results for Nc1nonc1-n1nnc(C(=O)N/N=C/c2ccc3c(c2)OCO3)c1CSc1ccccc1 ?
PAFAH2 inh: 3.8; PAFAH1B3 FP inh: 1.7; PAFAH1B2 inh: -2.8; GRIN3A LBD mod: 38.7*; pPAFAH inh: 1.4

Results for Clc1ccccc1-c1nc(-c2ccccc2)n[nH]1 ?
PAFAH2 inh: 6.8; UCH37 inh: 4.6; PAFAH1B3 FP inh: 0.0; PAFAH1B2 inh: -1.2; GRIN3A LBD mod: -0.6; pPAFAH inh: -0.9

How did O=C(CN1CCOCC1)Nc1cc(C(F)(F)F)ccc1Cl do in these assays?
PAFAH2 inh: 5.0; UCH37 inh: 0.7; PAFAH1B3 FP inh: 7.7; PAFAH1B2 inh: 2.8; GRIN3A LBD mod: 0.7; pPAFAH inh: 6.1

How did COCCNC(=O)C(=O)NN=C(C)CC(=O)Nc1cccnc1 do in these assays?
UCH37 inh: 1.6

Results for O=C(Nc1ccc(S(=O)(=O)Nc2cnc3ccccc3n2)cc1)c1cc(F)c(F)cc1Cl ?
PAFAH2 inh: 6.2; UCH37 inh: -12.9; PAFAH1B3 FP inh: 4.9; PAFAH1B2 inh: 1.3; GRIN3A LBD mod: -2.8; pPAFAH inh: 4.9

How did O=C(CCN1C(=O)/C(=C/c2cccs2)SC1=S)Nc1cccc(C(=O)O)c1 do in these assays?
PAFAH2 inh: -4.3; UCH37 inh: 4.6; PAFAH1B3 FP inh: 1.2; PAFAH1B2 inh: -2.0; GRIN3A LBD mod: -9.7; pPAFAH inh: 10.8

Results for CCCOc1cc(NCc2ccccc2)c2ncn(C(C)C)c2c1 ?
PAFAH2 inh: 8.5; UCH37 inh: 1.6; PAFAH1B3 FP inh: -5.9; PAFAH1B2 inh: 4.0; GRIN3A LBD mod: 6.9; pPAFAH inh: 24.9*

Results for CC(=NNC(=O)C1(C)CC1(Br)Br)c1ccc([N+](=O)[O-])cc1 (centres undefined) ?
UCH37 inh: -0.7

Results for CC(C)(C)c1sc(N)nc1-c1ccccc1 ?
PAFAH2 inh: -8.8; UCH37 inh: 3.6; PAFAH1B3 FP inh: 4.4; PAFAH1B2 inh: 26.9*; GRIN3A LBD mod: -1.1; pPAFAH inh: 9.0
